PubChem BioAssay AID623881 (Johns Hopkins Ion Channel Center, 2012)
Where “and” joins values, the source holds several entries; their conditions need not be identical. Identical values can stand only once. Calls of active or inactive are those of the source.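 Rule for the calls: active = peak Kir2.1 potassium channel inhibition over 30% at one or more doses, plus a fitted dose response curve; inactive = no inhibition at any dose, or no curve fitted.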

Molecular target: Inward rectifier potassium channel 2 (Mus musculus) (UniProt P35561)
Experiment: Kir2.1 channel inhibition, specificity check, SAR follow-up, selectivity assay for KCNK9 inhibitor project, cell-based, FluxOR thallium flux, CRC round 4 (AID 623881)
Conditions: Kir2.1-expressing cells, FluxOR thallium flux fluorescence; for thallium flux ratio, lower = inhibition: at 30 µM (top of the series)
Method in brief: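 Test system: HEK293 cells stably expressing the Kir2.1 inward rectifier channel; Compound: 10 concentrations per compound; Times: 90 min dye load, 20 min compound, room temperature; Technique: kinetic FluxOR thallium-dye fluorescence; Replication: at least duplicate wells per concentration.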

Chain of Inward rectifier potassium channel 2 (Mus musculus) (P35561 whole entry, looked up): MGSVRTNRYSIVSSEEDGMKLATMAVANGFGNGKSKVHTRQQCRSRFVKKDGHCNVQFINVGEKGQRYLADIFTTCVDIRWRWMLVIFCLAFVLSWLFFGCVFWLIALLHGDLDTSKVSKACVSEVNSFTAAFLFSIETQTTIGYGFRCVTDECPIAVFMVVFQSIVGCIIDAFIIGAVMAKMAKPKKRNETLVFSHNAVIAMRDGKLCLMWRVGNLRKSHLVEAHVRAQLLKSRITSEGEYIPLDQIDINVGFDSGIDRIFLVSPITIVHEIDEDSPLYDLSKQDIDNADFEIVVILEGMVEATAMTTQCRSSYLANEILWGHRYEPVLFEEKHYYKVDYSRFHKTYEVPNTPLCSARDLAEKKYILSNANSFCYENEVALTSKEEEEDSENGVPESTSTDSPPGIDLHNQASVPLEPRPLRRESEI

Row | Compound | IC50 | thallium flux ratio, lower = inhibition
1 | CC(C1CCN(C)CC1)n1c(-c2ccco2)n[nH]c1=S (stereo not given) |  | inactive
2 | COc1cccc(-c2nnc(SSc3nnc(-c4cccc(OC)c4)n3C(C)C3CC4CCC3C4)n2C(C)C2CC3CCC2C3)c1 (stereo not given) |  | inactive
3 | C[C@H]([C@@H]1CC2CC[C@H]1C2)n1c(-c2ccccc2F)n[nH]c1=S |  | inactive
4 | C[C@H](C1CCCCC1)n1c(-c2ccsc2)n[nH]c1=S |  | inactive
5 | COc1cccc(-c2n[nH]c(=S)n2[C@H](C)C2CCCCC2)c1 |  | inactive
6 | C[C@H]([C@@H]1CC2CC[C@H]1C2)n1c(-c2ccsc2)n[nH]c1=S |  | inactive
7 | CC([C@@H]1CC2CC[C@H]1C2)n1c(-c2ccsc2)n[nH]c1=S (stereo not given in full) |  | inactive
8 | COc1ccc(CC(=O)NCc2ccccc2-c2ccccc2C(=O)NCc2ccc(F)cc2F)cc1 |  | inactive
9 | C[C@H](C1CCCCC1)n1c(-c2ccccc2F)n[nH]c1=S |  | inactive
10 | C[C@@H]([C@@H]1CC2CC[C@H]1C2)n1c(-c2ccsc2)n[nH]c1=S | 23.5 µM and 25 µM | 
11 | CCCC(=O)C1CCN(c2ncnc3c2CN(C(=O)c2ccc(-c4ccccc4)cc2)CC3)CC1 |  | inactive
12 | CC(C1C[C@H]2CCC1C2)n1c(-c2ccsc2)n[nH]c1=S (stereo not given in full) | 23.1 µM | 
13 | COc1cccc(-c2n[nH]c(=S)n2[C@H](C)[C@@H]2CC3CC[C@H]2C3)c1 |  | inactive

The next lines start with the values.

Row | IC50 | thallium flux ratio, lower = inhibition | Compound
14 | 18.4 µM |  | COc1ccc(CSc2nnc(-c3ccco3)n2C(C)C2CC3CCC2C3)cc1OC (stereo not given)
15 |  | inactive | C[C@@H]([C@@H]1CC2CC[C@H]1C2)n1c(-c2ccco2)n[nH]c1=S
16 |  | inactive | COc1ccc(NC(=O)CSc2nnc(-c3ccco3)n2C(C)C2CC3CCC2C3)cc1OC (stereo not given)
17 |  | inactive | CC(C1CC2CCC1C2)n1c(SCC(=O)N2CCN(C)CC2)nnc1-c1ccco1 (stereo not given)
18 | 11.5 µM |  | CC(C1CC2CCC1C2)n1c(SCCc2cccc(O)c2)nnc1-c1ccco1 (stereo not given)
19 |  | inactive | CC(C1CC2CCC1C2)n1c(N)nnc1-c1ccco1 (stereo not given)
20 |  | inactive | C[C@H]([C@@H]1CC2CC[C@H]1C2)n1c(-c2ccco2)n[nH]c1=S
21 |  | inactive | COc1ccc(C(=O)CCSc2nnc(-c3ccco3)n2C(C)C2CC3CCC2C3)cc1OC (stereo not given)
22 |  | inactive | CC(C1CC2CCC1C2)n1c(-c2ccco2)nn(CCc2ccncc2)c1=S (stereo not given)
23 |  | inactive | CC(C1CC2CCC1C2)n1c(SCCN2CCOCC2)nnc1-c1ccco1 (stereo not given)
24 | 9.06 µM |  | COc1cccc(CCSc2nnc(-c3ccco3)n2C(C)C2CC3CCC2C3)c1 (stereo not given)
25 | 15.4 µM |  | CC(C1CC2CCC1C2)n1c(SCCc2ccccn2)nnc1-c1ccco1 (stereo not given)
